This is a sample that favours compounds with a hit; in the whole collection about 1.1% have one here.
CAL PDZ FP-1: human CAL PDZ-peptide interaction inhibition; 0.02% of 330,000 active; AID 504414; inhibition, % at 20 µM; purified CAL PDZ, TMR-peptide fluorescence polarization, 1 h; Q9HD26;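 active means highest replicate inhibition of at least 40%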;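 further: plate controls were DMSO neutral control wells for no effect and unlabeled competitor peptide control wells for full effect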
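Material: tagged CAL PDZ protein CerCALP, purified; buffer or medium: sodium phosphate/NaCl buffer pH 7.4 with TCEP, IgG, Thesit; also added: fluorescent TMR peptide probe; schedule: 1 h incubation at room temperature before polarization reading; technique: fluorescence polarization from S- and P-plane intensities, G-factor corrected; control set: unlabelled peptide and DMSO controls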
PDI turbidity: PDI (human) enzyme inhibition; PDI insulin aggregation turbidity, A650, 90 min; inhibition, % at 10 µM; 0.052% of 350,000 active;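 active means mean inhibition across replicates of 30% or more, whatever share of single replicates reach that level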
ERAP1 HTS inh: ERAP1 (human) enzyme inhibition; Q9NZ08; recombinant ERAP1, Leu-AMC fluorescence, 60 min; inhibition, % at 10.7 µM; 0.15% of 340,000 active; AID 652197;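 active means mean replicate inhibition of at least 30%, or all replicates individually reaching that 30% level; inactive means mean below 30% and not every replicate reaching it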;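 further: 0% = neutral control wells and 100% = L-leucinethiol positive control wells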
ERp5 block: inhibitors of human ERp5. AID 651711. Q15084. 0.05% of 350,000 active. inhibition, % at 9.99 µM. ERp5 insulin aggregation, absorbance 650 nm, 90 min;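 active means mean replicate inhibition above about 25%, with every replicate also reaching it, limit read from the data, passing the limit was not always enough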
Target sequence (Q15084 whole entry, looked up): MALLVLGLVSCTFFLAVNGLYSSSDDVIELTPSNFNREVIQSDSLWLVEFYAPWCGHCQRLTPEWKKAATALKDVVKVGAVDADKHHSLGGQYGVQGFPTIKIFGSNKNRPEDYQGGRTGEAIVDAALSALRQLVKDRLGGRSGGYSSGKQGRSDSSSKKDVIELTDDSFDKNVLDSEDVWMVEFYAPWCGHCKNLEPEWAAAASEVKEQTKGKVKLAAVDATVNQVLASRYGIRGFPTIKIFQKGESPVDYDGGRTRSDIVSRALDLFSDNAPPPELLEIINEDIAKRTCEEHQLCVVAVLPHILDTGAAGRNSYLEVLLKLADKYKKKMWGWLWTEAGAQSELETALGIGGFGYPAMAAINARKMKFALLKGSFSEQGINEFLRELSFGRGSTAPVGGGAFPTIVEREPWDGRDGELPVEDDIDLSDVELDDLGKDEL
CAL PDZ FP-2: inhibitors of human CAL PDZ peptide binding | inhibition, % at 24.9 µM | purified CAL PDZ, TMR-peptide fluorescence polarization, 1 h | Q9HD26 | 0.92% of 300,000 active;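 active means mean inhibition of at least 30% with at least half of replicates also reaching 30%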;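 further: 0% = DMSO neutral control and 100% = excess unlabeled competitor peptide PRC23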
Rin1-Abl PPI inh: inhibitors of human Rin1-Abl protein interaction. P00519+Q13671. TR-FRET Rin1/Abl binding, biochemical. inhibition, % at 7.35 µM. 0.4% of 360,000 active. AID 588664; in the data active means inhibition above about 5%, passing the limit was not always enough
Rin1-Abl confirm: confirmation of inhibitors of human Rin1-Abl interaction | 49% of 1,300 active | shares compounds with Rin1-Abl PPI inh | AID 602124 | TR-FRET Rin1-Abl binding, purified proteins | inhibition, % at 7.35 µM
GFP quencher: GFP fluorescence interference artifact; shares compounds with Rin1-Abl PPI inh; inhibitors/quenchers counterscreen; inhibition, % at 6.75 µM; 8.5% of 1,300 active;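 further: ABL1-eGFP fusion protein alone without its partner RIN1-SBP; 0% = protein with vehicle and 100% = wells lacking protein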
GFP quench dose: counter-screen for Rin1-Abl inhibitors: GFP quenchers, dose response. shares compounds with Rin1-Abl PPI inh. GFP fluorescence interference/quenching counterscreen. IC50, µM. 230 tested, under 10 active. AID 602182; call rule not given here;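 further: ABL1-eGFP fusion protein alone without its RIN1 binding partner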
* hit, by the source's call. Unless noted, no stated cut-off is given here; in the data, active means inhibition above about 6.5%; inactive means the rest.

For CCc1ccc(Nc2c([N+](=O)[O-])c(=O)oc3ccccc23)cc1 the results were CAL PDZ FP-1 -1.2, PDI turbidity -4.6, ERAP1 HTS inh 0.8, CAL PDZ FP-2 -0.8 and Rin1-Abl PPI inh -1.1.
Cc1ccc(C(=O)Nc2ccc(O)cc2C(=O)O)cc1C was read as CAL PDZ FP-1 -2.1, PDI turbidity -21.9, ERAP1 HTS inh 3.4, ERp5 block 5.1, Rin1-Abl PPI inh 26.7*, Rin1-Abl confirm 15.8* and GFP quencher -0.1.
COc1ccc(CNC(=O)c2ccc(NC(=O)CC3SC(N4CCCC4)=NC3=O)cc2)cc1 (centres undefined) was read as CAL PDZ FP-1 -0.5, PDI turbidity 5.0, CAL PDZ FP-2 -8.3, Rin1-Abl PPI inh 7.8*, Rin1-Abl confirm 7.5* and GFP quencher -1.0.
Screening CCOC(=O)c1cnc2nc(Cc3ccccc3)[nH]n2c1=O returned CAL PDZ FP-1 0.1, PDI turbidity -5.9 and Rin1-Abl PPI inh 0.4.
For CCOC(=O)CCCCC(=O)c1[nH]c(=O)[nH]c1Cn1cnc2ccccc21 the results were CAL PDZ FP-1 0.4, PDI turbidity 5.4, ERAP1 HTS inh 6.4, ERp5 block -5.1, CAL PDZ FP-2 -5.8, Rin1-Abl PPI inh 71.5*, Rin1-Abl confirm 79.1*, GFP quencher 0.5 and GFP quench dose >67.6.
O=C1C=CC(=O)c2c(O)c(N3CCN(CCOCCO)CC3)c(Br)c(O)c21 was read as CAL PDZ FP-1 6.8, PDI turbidity -30.6, ERAP1 HTS inh 2.0, ERp5 block 5.3, CAL PDZ FP-2 3.7, Rin1-Abl PPI inh 39.4*, Rin1-Abl confirm 54.4* and GFP quencher 25.0*.
COc1ccc(Oc2nc(-c3ccccn3)ncc2OC)cc1 was read as CAL PDZ FP-1 -0.5, PDI turbidity 2.0, ERAP1 HTS inh -3.4, ERp5 block 3.5, CAL PDZ FP-2 5.5 and Rin1-Abl PPI inh -1.5.
Cc1ccc(C(=O)Nc2ccc(O)cc2C(=O)O)cc1 was read as CAL PDZ FP-1 -1.6, PDI turbidity -3.5, CAL PDZ FP-2 -1.5, Rin1-Abl PPI inh 11.1*, Rin1-Abl confirm 12.7* and GFP quencher -0.1.
Cc1noc(C)c1S(=O)(=O)N(C)C[C@@H]1Oc2ccc(NC(=O)CCC(F)(F)F)cc2CC(=O)N([C@H](C)CO)C[C@H]1C was read as ERAP1 HTS inh 0.5 and ERp5 block 0.9.
CC(=O)N1c2ccc(S(=O)(=O)N3CCC(C(=O)NCCc4ccc(Cl)cc4)CC3)cc2CC1C (centres undefined) was read as CAL PDZ FP-1 -2.1, PDI turbidity 7.1, ERAP1 HTS inh 0.8, ERp5 block -8.8, CAL PDZ FP-2 -4.2, Rin1-Abl PPI inh 9.8*, Rin1-Abl confirm -1.3 and GFP quencher -0.8.
For COc1cccc(NC(=O)N(C)C[C@H]2Oc3cc(/C=C/c4ccccc4)ccc3S(=O)(=O)N([C@H](C)CO)C[C@H]2C)c1 the results were ERAP1 HTS inh 1.0 and ERp5 block 3.3.
For C[C@@H]1CN([C@@H](C)CO)C(=O)c2cccc(NS(C)(=O)=O)c2O[C@@H]1CN(C)C(=O)Nc1cccc2ccccc12 the results were ERAP1 HTS inh -8.8 and ERp5 block -5.7.
`O=C(Cc1ccncc1)Nc1ccc2c(c1)[C@@H]1C[C@@H](CC(=O)N3CCCCC3)O[C@H](CO)[C@@H]1O2` gave ERAP1 HTS inh -0.7 and ERp5 block -0.2.
C/C=C/c1ccc2c(c1)O[C@@H](CN(C)C(=O)Nc1cc(F)ccc1F)[C@@H](C)CN([C@H](C)CO)S2(=O)=O was read as ERAP1 HTS inh 2.1 and ERp5 block 9.0.
